Experiment [1] relates to Tumor (iCCA) organoids. The experiment can be described thus: Organoid viability, CellTiter-Glo 3D. The experiment is classed as cell-based, human. The note with it: 72 h; for EC50: Homo sapiens, read-out: EC50, iCCA-derived organoids growth. The method in brief: (§1)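 Organoids came from dissociated patient tumour (iCCA) or non-tumour biopsies, embedded in reduced-growth-factor BME droplets with expansion medium. After 3 days, test compound was added at graded concentrations in expansion medium with 0.02% Tween20 for 72 h. Viability was read by CellTiter-Glo 3D luminescence as % of DMSO-treated organoids, with ≥3 independent experiments. EC50 (tumour organoids) came from nonlinear regression.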
A general note: In ATP-based viability assays light output follows the ATP content of the culture.

In experiment [2] the test system is non-tumor (NT) organoids. Kind of experiment: Organoid viability, CellTiter-Glo 3D. The experiment is classed as cell-based, human. The settings on record: 72 h. In outline: as §1
For experiment [3], the target named is T1, mVDAC1 wild-type (Mus musculus, UniProt Q60932). Kind of experiment: Fluorescence polarization, NADH binding to purified VDAC1. The settings on record: read-out: KD of NADH, VDAC1 wild-type; 5 μM NADH titrated with protein; Hill fit. The method in brief:
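NADH at 5 μM was titrated with increasing recombinant refolded mVDAC1 in 20 mM Tris, 50 mM NaCl, 0.1% LDAO, pH 8.0. NADH intrinsic fluorescence was read at ex 355 / em 460 nm. FP was computed from parallel and perpendicular intensities. KD came from a nonlinear Hill fit of FP against protein concentration, in triplicate.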

The target of experiment [4] is T1, mVDAC1 wild-type. The experiment can be described thus: Thermal denaturation. The experiment is classed as binding. The note with it: mean ± SEM n=3; for Temperature denaturation inflection point (Ti) shift: mVDAC1 0.9 mg/mL in LDAO, VA molecule 1 mM vs DMF 0.5%; for Inflection temperature T(i), WT: small molecule 1 mM in DMF. The method in brief: (§2)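 Wild-type or mutant refolded mVDAC1 (0.9 mg/ml final in 20 mM Tris-HCl, 50 mM NaCl, 0.1% LDAO, pH 8.0) was pretreated 1 h at 4°C with 1 mM test compound or 0.5% DMF. It was heated in capillaries from 35 to 95°C at 30°C/min while tryptophan fluorescence was read at 330/350 nm. Ti was the first-derivative maximum of F350/F330, checked by Hill fit. ΔTi was treated versus untreated, with ≥3 repeats.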

The target in experiment [5] is T2, mVDAC1 N238K (Mus musculus, UniProt Q60932, N251K). The experiment can be described thus: Thermal denaturation. Format: binding. The note with it: small molecule 1 mM in DMF; mean ± SEM n=3. The method in brief:
as §2

The target in experiment [6] is mVDAC1 N238F (Mus musculus, UniProt Q60932, N251F). Kind of experiment: Thermal denaturation. The experiment is classed as binding. The note with it: small molecule 1 mM in DMF; mean ± SEM n=3. In outline: as §2
Chain of mVDAC1 N238F (Q60932 14-296 N251F): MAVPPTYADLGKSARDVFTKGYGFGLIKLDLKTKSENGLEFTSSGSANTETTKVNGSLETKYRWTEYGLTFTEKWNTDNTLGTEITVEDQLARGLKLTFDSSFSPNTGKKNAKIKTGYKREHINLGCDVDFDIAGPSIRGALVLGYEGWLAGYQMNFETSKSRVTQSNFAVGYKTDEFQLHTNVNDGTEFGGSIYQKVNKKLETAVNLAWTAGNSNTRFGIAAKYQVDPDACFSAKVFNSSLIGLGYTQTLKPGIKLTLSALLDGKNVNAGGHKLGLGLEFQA
Experiment [7] has as its target mVDAC1 N238R (Mus musculus, UniProt Q60932, N251R). Kind of experiment: Thermal denaturation. The settings on record: small molecule 1 mM in DMF; mean ± SEM n=3. The experiment is classed as binding. In outline: as §2
In experiment [8] the target is mVDAC1 R218Y (Mus musculus, UniProt Q60932, R231Y). The experiment can be described thus: Thermal denaturation. Format: binding. The settings on record: small molecule 1 mM in DMF; mean ± SEM n=3. The method in brief: as §2
Chain of mVDAC1 R218Y (Q60932 14-296 R231Y): as the sequence (Q60932 14-296 N251F) above, with R218Y, F238N counted along it
Experiment [9] concerns the target mVDAC1 N207R (Mus musculus, UniProt Q60932, N220R). The experiment can be described thus: Thermal denaturation. Format: binding. The note with it: small molecule 1 mM in DMF; mean ± SEM n=3. The method in brief:
as §2

Experiment [10] deals with T3, mVDAC1 K236A (Mus musculus, UniProt Q60932, K249A). Kind of experiment: Thermal denaturation. Format: binding. The note with it: small molecule 1 mM in DMF; mean ± SEM n=3. In outline: as §2
T3 sequence (Q60932 14-296 K249A): as the sequence (Q60932 14-296 N251F) above, with K236A, F238N counted along it
Experiment [11] addresses mVDAC1 F18A (Mus musculus, UniProt Q60932, F31A). Kind of experiment: Thermal denaturation. The experiment is classed as binding. The settings on record: small molecule 1 mM in DMF; mean ± SEM n=3. In outline: as §2
In experiment [12] the target is mVDAC1 (Mus musculus, UniProt Q60932). Kind of experiment: 19F NMR protein-ligand interaction experiment. The experiment is classed as binding. The settings on record: compound 100 μM in LDAO buffer, with 5 μM mVDAC1. The method in brief: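 Recombinant mouse VDAC1 was expressed in E. coli M15, refolded from inclusion bodies into LDAO and purified by SEC. Test compound was used at 100 μM final in 20 mM Tris-HCl, 50 mM NaCl, 0.1% LDAO, pH 8.0, with or without 5 μM VDAC1. 19F spectra were taken at 298 K: 0.56 s acquisition, 1 s inter-scan delay, 256 scans, 2 Hz exponential broadening.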
Chain of mVDAC1 (Q60932 14-296): as the sequence (Q60932 14-296 N251F) above, with F238N counted along it

Experiment [13] has as its target T1, mVDAC1 wild-type. The experiment can be described thus: Fluorescence polarization NADH competition assay. The experiment is classed as binding. In outline:
(§3)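 This is an FP competition assay. Refolded, SEC-purified recombinant mVDAC1 (7 μM) was preloaded with 5 μM NADH and titrated with increasing test compound. Buffer was 20 mM Tris, 50 mM NaCl, 0.1% LDAO, pH 8.0. FP was computed from parallel and perpendicular intensities. Apparent KD came from a Hill fit of FP against compound concentration, run in triplicate.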
For orientation: Fluorescence polarisation rises when a labelled molecule tumbles more slowly, as on binding a larger partner.

Experiment [14] addresses T2, mVDAC1 N238K. The experiment can be described thus: Fluorescence polarization NADH competition assay. Format: binding. The method in brief: as §3
In experiment [15] the target is T3, mVDAC1 K236A. The experiment can be described thus: Fluorescence polarization NADH competition assay. Format: binding. The note with it: apparent KD, NADH 5 μM, protein 7 μM, mean ± SEM n=3. The method in brief: as §3
Experiment [16] has as its system NIH-3T3. The experiment can be described thus: Cell viability MTT assay. The experiment is classed as cell-based. The settings on record: Mus musculus, NIH3T3, 48 h, read-out: Half the effective dose (EC50), cell viability. In outline:
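NIH-3T3 kept in high-glucose DMEM with 10% calf serum and penicillin/streptomycin at 37°C, 5% CO₂, used at 70–80% confluency. Seeded 10.000 cells/well, treated 24 h later with a concentration range of test compound for 48 h. MTT added (final 5 mg/ml), 3 h at 37°C, formazan dissolved in DMSO, absorbance 590 nm. n = 3, mean ± SEM; EC50 by nonlinear regression.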

For experiment [17], the system named is iCCA patient-derived 2D cells. Kind of experiment: MTT viability of patient-derived 2D cells. Format: cell-based, human. The note with it: 72 h exposure, 2μM. In outline: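 Primary 2D cells came from iCCA patient biopsies, with paired non-tumour cells as control. Cells were grown in DMEM/F-12 with 10% FBS and 1% pen/strep. They were seeded at 5.000 cells/well, treated 3 days later with test compound at 2 μM for 72 h, and scored by MTT absorbance. n = 3.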

“Also recorded” adds a separate entry of the source.

T1 sequence (Q60932 14-296): as the sequence (Q60932 14-296 N251F) above, with F238N counted along it
Chain of mVDAC1 F18A (Q60932 14-296 F31A): as the sequence (Q60932 14-296 N251F) above, with F18A, F238N counted along it
Chain of mVDAC1 N238R (Q60932 14-296 N251R): as the sequence (Q60932 14-296 N251F) above, with F238R counted along it
Chain of mVDAC1 N207R (Q60932 14-296 N220R): as the sequence (Q60932 14-296 N251F) above, with N207R, F238N counted along it
T2 sequence (Q60932 14-296 N251K): as the sequence (Q60932 14-296 N251F) above, with F238K counted along it

In the case of `Nc1ccn([C@@H]2O[C@H](CO)[C@@H](O)C2(F)F)c(=O)n1` [GMB, gemcitabine, reference compound], the “effect on viability of iCCA organoids” value in experiment [1] was “significant efficacy”. For the same compound, the “effect on viability of non-tumor organoids” value in experiment [2] is on record as “significant efficacy”.

As to `NC(=O)C1=CN([C@@H]2O[C@H](COP(=O)(O)OP(=O)(O)OC[C@H]3O[C@@H](n4cnc5c(N)ncnc54)[C@H](O)[C@@H]3O)[C@@H](O)[C@H]2O)C=CC1` [NADH], the Kd in experiment [3] amounted to 6.8 ± 0.06 µM.

A word on the EC50: it is the midpoint of the concentration-response curve. Consider `O=C(CC(O)(c1nc2ccccc2s1)C(F)(F)F)c1cccc(Br)c1` (stereo not drawn) [VA-C1, 3-(1,3-benzothiazol-2-yl)-1-(3-bromophenyl)-4,4,4-trifluoro-3-hydroxybutan-1-one], for which, in [4], the “Temperature denaturation inflection point (Ti) shift” value is “+4.6 ± 0.1 °C”. Moreover, in experiment [4], the “Inflection temperature T(i), WT” value was determined as 60.2 ± 0.1 °C. In addition, in experiment [5], the “Inflection temperature T(i), N238K” value came out at 64.0 ± 0.1 °C. In experiment [6], the “Inflection temperature T(i), N238F” value was determined as 64.0 ± 0.1 °C. Besides, in experiment [7], the “Inflection temperature T(i), N238R” value worked out at 62.5 ± 0.1 °C. In addition, the “Inflection temperature T(i), R218Y” value in experiment [8] turned out to be 62.3 ± 0.1 °C. Also, in experiment [9], the “Inflection temperature T(i), N207R” value is 63.2 ± 0.1 °C. For the same compound, the “Inflection temperature T(i), K236A” value in experiment [10] turned out to be 57.3 ± 0.1 °C. The “Inflection temperature T(i), F18A” value in [11] stood at 58.0 ± 0.1 °C. Moreover, in experiment [12], the “19F resonance change upon VDAC1 binding” value is “direct binding; also recorded: reduction and broadening of its peak”. In addition, the Kd turned out to be 18.7 ± 0.3 µM in experiment [13], 15.2 ± 0.1 µM in experiment [14] and 26.4 ± 0.4 µM in experiment [15]. In addition, the results for the EC50 in experiment [16] and in [1] were 146 ± 3 µM and 15 ± 2 µM, respectively. Further, the “reduction in iCCA cell viability” value in experiment [17] was “about 50%”. In [1], the “effect on viability of iCCA organoids” value is given as “reduce cell viability of iCCA organoids in a dose-dependent manner”.

For `Cc1ccc(C(=O)OCC(=O)N=c2sccn2Cc2ccccc2Cl)s1` [VA-C6, [2-[[3-[(2-chlorophenyl)methyl]-1,3-thiazol-2-ylidene]amino]-2-oxoethyl] 5-methylthiophene-2-carboxylate], the “Temperature denaturation inflection point (Ti) shift” value in experiment [4] was “+4.6 ± 0.1 °C”. Also, the “Inflection temperature T(i), WT” value in experiment [4] came to 60.2 ± 0.1 °C. The “Inflection temperature T(i), N238K” value in [5] came to 63.8 ± 0.1 °C. The “Inflection temperature T(i), N238F” value in [6] came out at 63.2 ± 0.1 °C. The “Inflection temperature T(i), N238R” value in experiment [7] stood at 61.8 ± 0.1 °C. For the same compound, the “Inflection temperature T(i), R218Y” value in [8] was 61.6 ± 0.1 °C. The “Inflection temperature T(i), N207R” value in experiment [9] was 63.0 ± 0.1 °C. Further, the “Inflection temperature T(i), K236A” value in experiment [10] was 57.0 ± 0.1 °C. Moreover, the “Inflection temperature T(i), F18A” value in [11] came to 58.1 ± 0.1 °C. The Kd in experiment [13] amounted to 18.7 ± 0.6 µM; in [14], 14.9 ± 0.5 µM; in [15] it was 28.8 ± 0.2 µM. The EC50 in [16] was found to be 127 ± 4 µM.

For the compound `CC(=O)N(c1nc(COC(=O)c2ccsc2)cs1)c1ccccc1F` [VA-D10, [2-(N-acetyl-2-fluoroanilino)-1,3-thiazol-4-yl]methyl thiophene-3-carboxylate], the “Temperature denaturation inflection point (Ti) shift” value in [4] is “+4.9 ± 0.1 °C”. Also, the “Inflection temperature T(i), WT” value in experiment [4] is 60.5 ± 0.1 °C. The “Inflection temperature T(i), N238K” value in experiment [5] came to 64.4 ± 0.1 °C. The “Inflection temperature T(i), N238F” value in [6] is 63.3 ± 0.1 °C. Moreover, the “Inflection temperature T(i), N238R” value in experiment [7] is 63.1 ± 0.1 °C. Further, in [8], the “Inflection temperature T(i), R218Y” value was determined as 62.2 ± 0.2 °C. Moreover, the “Inflection temperature T(i), N207R” value in experiment [9] came out at 62.9 ± 0.1 °C. In addition, the “Inflection temperature T(i), K236A” value in experiment [10] is 57.9 ± 0.1 °C. In addition, in experiment [11], the “Inflection temperature T(i), F18A” value was 57.3 ± 0.1 °C. Further, the “19F resonance change upon VDAC1 binding” value in experiment [12] is given as “direct binding; also recorded: significantly move their chemical shifts”. The Kd in experiment [13] stood at 18.5 ± 0.2 µM; in [14], 10.7 ± 0.1 µM; in experiment [15], 28 ± 0.7 µM. For the same compound, the EC50 in experiment [16] is 160 ± 4 µM; in experiment [1], 25 ± 6 µM. In addition, the “reduction in iCCA cell viability” value in [17] is on record as “about 50%”. Further, the “effect on viability of iCCA organoids” value in experiment [1] is reported as “reduce cell viability of iCCA organoids in a dose-dependent manner”.

Turning to `O=C1C(=Cc2ccc(Cl)cc2)CSc2ccccc21` [VA-D11, 3-[(4-chlorophenyl)methylidene]thiochromen-4-one], the “Temperature denaturation inflection point (Ti) shift” value in [4] is “+4.7 ± 0.1 °C”. Also, in experiment [4], the “Inflection temperature T(i), WT” value stood at 60.2 ± 0.1 °C. Further, the “Inflection temperature T(i), N238K” value in [5] came out at 64.5 ± 0.1 °C. The “Inflection temperature T(i), N238F” value in [6] was determined as 63.1 ± 0.1 °C. The “Inflection temperature T(i), N238R” value in experiment [7] was 63.1 ± 0.1 °C. Moreover, the “Inflection temperature T(i), R218Y” value in experiment [8] was found to be 62.3 ± 0.1 °C. Further, the “Inflection temperature T(i), N207R” value in [9] is 62.9 ± 0.1 °C. In [10], the “Inflection temperature T(i), K236A” value is 57.9 ± 0.1 °C. Besides, the “Inflection temperature T(i), F18A” value in [11] came to 57.2 ± 0.1 °C. For the same compound, the Kd in experiment [13] worked out at 15.9 ± 0.7 µM; in [14], 13.1 ± 0.4 µM; in experiment [15], 24.2 ± 0.6 µM. For the same compound, in experiment [16], the EC50 was determined as 118 ± 3 µM.

Source of the values: publication PMC11112339 (iScience, 2024).
